What is called MIC is the smallest concentration in the dilution series that meets the test's criterion for growth inhibition. The low end stands for inhibition by little substance, the high end for a need for much substance.

This note sets out measurements from ChEMBL document CHEMBL4002631, “Synthesis, antimycobacterial and cytotoxic activity of α,β-unsaturated amides and 2,4-disubstituted oxazoline derivatives” (Bioorg Med Chem Lett, 2017).

SMILES strings stand for the structures. Converted amounts (≈) assume the structure as drawn.

In the first data set the test system is Liver. The experiment in a line: Toxicity in Sprague-Dawley rat liver assessed as centrilobular necrosis at 5 to 30 ug/ml after 24 hrs by hematoxylin and eosin staining-based bright field microscopic method. It is filed as tissue-based.
Settings: not given
An outline of the steps: (§1)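 Ex-vivo 3D assay using precision-cut rat liver slices. Slices were cultured for 24 h at 5, 15 and 30 µg/mL, with compound dissolved in DMSO. Controls were medium alone and 0.5% DMSO (negative), with isoniazid as the reference. Read-out was histopathology of H&E-stained sections under bright-field light microscopy (40x), scoring hepatic cords, portal triads, central veins, inflammatory infiltrate and necrosis.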
As to `NNC(=O)c1ccncc1` [ISONIAZID], the Activity entry is reported as “Toxic”.

For the next data set, the system named is Liver. The experiment in a line: Toxicity in Sprague-Dawley rat liver assessed as presence of periportal inflammatory infiltrate at 5 to 30 ug/ml after 24 hrs by hematoxylin and eosin staining-based bright field microscopic method. The class given is tissue-based.
Settings: not given
An outline of the steps: as §1
Consider `NNC(=O)c1ccncc1` [ISONIAZID], for which the Activity entry was “Toxic”.

For a further data set, the system named is Liver. The experiment in a line: Toxicity in Sprague-Dawley rat liver assessed as histological damage at 5 to 30 ug/ml after 24 hrs by hematoxylin and eosin staining-based bright field microscopic method. The class given is tissue-based.
Settings: not given
An outline of the steps: as §1
Consider `COc1ccc(/C=C/C2=N[C@@H](Cc3ccccc3)CO2)cc1`, for which the Activity result is reported as “Non-Toxic”.

In another data set the test system is Mycobacterium tuberculosis. The data set is described as follows: Antimycobacterial activity against isoniazid/rifampicin/ethambutol-sensitive Mycobacterium tuberculosis H37Rv after 4 days by Alamar blue assay. Particulars: 96 h. It is filed as functional. Summed up:
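Microplate Alamar blue assay against M. tuberculosis H37Rv (sensitive to isoniazid, rifampicin and ethambutol) and a clinical isolate resistant to all three drugs. Compounds were tested at 256, 128, 64, 32, 16, 8, 4, 2 and 1 µg/mL. Isoniazid, rifampicin, ethambutol and ofloxacin controls were run under the same conditions. MIC is given in µg/mL and converted to µM.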
A general note: Resazurin is reduced to fluorescent resorufin, in cell work by metabolically active cells.
Turning to `CC[C@@H](CO)NCCN[C@@H](CC)CO` [ETHAMBUTOL], the minimal inhibitory concentration (MIC) was 39.1 µM (≈ 7.99 µg/mL).

In the case of `NNC(=O)c1ccncc1` [ISONIAZID], the minimum inhibitory concentration (MIC) is below 7.2 µM.

Regarding `COc1ccc(/C=C/C(=O)N[C@H](CO)Cc2ccccc2)cc1`, it took 25.6 µM (≈ 7.97 µg/mL) to inhibit growth (MIC).

`Clc1ccc(/C=C/C2=N[C@@H](Cc3ccccc3)CO2)cc1` registered a minimal inhibitory concentration (MIC) of 26.9 µM (≈ 8.01 µg/mL).

Compound `C(=C\c1ccccc1)/C1=N[C@@H](Cc2ccccc2)CO1` came in with a minimum inhibitory concentration (MIC) of 60.8 µM (≈ 16 µg/mL).

For the compound `Fc1ccc(/C=C/C2=N[C@@H](Cc3ccccc3)CO2)cc1`, the MIC turned out to be 14.2 µM (≈ 3.99 µg/mL).

With `C(=C\c1cccs1)/C1=N[C@@H](Cc2ccccc2)CO1`, the minimum inhibitory concentration (MIC) was found to be 29.7 µM (≈ 8 µg/mL).

Turning to `COc1ccc(/C=C/C2=N[C@@H](Cc3ccccc3)CO2)cc1`, the MIC turned out to be 13.6 µM (≈ 3.99 µg/mL).

In turn, `CC1COc2c(N3CCN(C)CC3)c(F)cc3c(=O)c(C(=O)O)cn1c23` (centres undefined) [OFLOXACIN] gave a minimum inhibitory concentration (MIC) below 2.7 µM.

The compound `O=C(/C=C/c1ccc(OCc2ccccc2)cc1)N[C@H](CO)Cc1ccccc1` gave an MIC of 41.2 µM (≈ 16 µg/mL).

With `C(=C\c1ccc(OCc2ccccc2)cc1)/C1=N[C@@H](Cc2ccccc2)CO1`, the MIC amounted to 10.8 µM (≈ 3.99 µg/mL).

As for `O=C(/C=C/c1ccc(F)cc1)N[C@H](CO)Cc1ccccc1`, inhibition of growth (MIC) required 26.7 µM (≈ 7.99 µg/mL).

On to `O=C(/C=C/c1cccs1)N[C@H](CO)Cc1ccccc1`, for which the lowest concentration to inhibit growth (MIC) was 55.6 µM (≈ 16 µg/mL).

`CO[C@H]1/C=C/O[C@@]2(C)Oc3c(C)c(O)c4c(O)c(c(/C=N/N5CCN(C)CC5)c(O)c4c3C2=O)NC(=O)/C(C)=C\C=C\[C@H](C)[C@H](O)[C@@H](C)[C@@H](O)[C@@H](C)[C@H](OC(C)=O)[C@@H]1C` [RIFAMPIN] returned a minimum inhibitory concentration (MIC) of 4.8 µM (≈ 3.95 µg/mL).

Consider `O=C(/C=C/c1ccccc1)N[C@H](CO)Cc1ccccc1`, for which the lowest concentration to inhibit growth (MIC) was 56.8 µM (≈ 16 µg/mL).

The compound `O=C(/C=C/c1ccc(Cl)cc1)N[C@H](CO)Cc1ccccc1` displayed an MIC of 25.3 µM (≈ 7.99 µg/mL).
